Test results as given in ChEMBL document CHEMBL5244263, “Studies on fragment-based design of allosteric inhibitors of human factor XIa” (Bioorg Med Chem, 2020).
Values belong to the compound of their own block, whether it stands above or below them. Activity calls are given as the source filed them. The calls are words filed in the database; no cut-off is given here.

How the values were obtained:
[1] = target: T1, Coagulation factor XI (Homo sapiens, UniProt P03951); assay: Inhibition of human FXIa using S-2366 as chromogenic substrate preincubated with enzyme for 10 mins followed by substrate addition by spectrophotometric analysis
[2] = target: T1, Coagulation factor XI; assay: (§1) Inhibition of human FXIa using S-2366 as chromogenic substrate preincubated with enzyme for 10 mins followed by substrate addition by spectrophotometric analysis relative to control; design: concentration or dose not given beside the values
Summary of the method: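 hFXIa (0.765 nM final) preincubated with inhibitor or reference solution for 10 min at 37 °C in pH 7.4 buffer (50 mM Tris-HCl, 150 mM NaCl, 0.1% PEG8000, 0.02% Tween80). S-2366 (345 μM final) then added, and residual activity read on a microplate reader.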

[3] = target: Prothrombin (Homo sapiens) (UniProt P00734); assay: Inhibition of human thrombin at 500 uM by chromogenic substrate hydrolysis assay
[4] = target: T2, Coagulation factor VII (Homo sapiens) (UniProt P08709); assay: Inhibition of FVIIa (unknown origin) at 500 uM by chromogenic substrate hydrolysis assay
T2 sequence (whole entry): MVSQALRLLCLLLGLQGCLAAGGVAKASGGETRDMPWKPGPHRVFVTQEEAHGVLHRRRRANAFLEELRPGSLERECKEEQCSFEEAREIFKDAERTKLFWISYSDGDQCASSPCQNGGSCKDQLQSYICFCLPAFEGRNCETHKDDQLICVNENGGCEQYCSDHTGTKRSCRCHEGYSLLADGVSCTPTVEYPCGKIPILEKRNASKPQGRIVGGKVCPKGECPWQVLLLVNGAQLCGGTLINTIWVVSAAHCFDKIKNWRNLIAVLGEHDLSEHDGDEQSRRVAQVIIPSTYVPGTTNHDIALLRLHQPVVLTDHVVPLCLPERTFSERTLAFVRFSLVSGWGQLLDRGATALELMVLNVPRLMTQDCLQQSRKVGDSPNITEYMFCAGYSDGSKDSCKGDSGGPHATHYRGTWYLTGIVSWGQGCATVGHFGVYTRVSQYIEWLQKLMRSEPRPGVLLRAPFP

[5] = target: Coagulation factor IX (Homo sapiens) (UniProt P00740); assay: Inhibition of human FIXa at 500 uM by chromogenic substrate hydrolysis assay
[6] = target: Plasma kallikrein (Homo sapiens) (UniProt P03952); assay: Inhibition of Kallikrein in human plasma at 500 uM by chromogenic substrate hydrolysis assay; format: cell-free
[7] = target: Chymotrypsinogen A (Bos taurus) (UniProt P00766); assay: Inhibition of bovine alpha-chymotrypsin at 500 uM by chromogenic substrate hydrolysis assay
[8] = species on record: Homo sapiens; assay: Selectivity for inhibition of human FXIa over human thrombin
[9] = species on record: Homo sapiens; assay: Selectivity for inhibition of human FXIa over FVIIa (unknown origin)
[10] = species on record: Homo sapiens; assay: Selectivity for inhibition of human FXIa over human FIXa
[11] = species on record: Homo sapiens; assay: Selectivity for inhibition of human FXIa over human FXa
[12] = species on record: Homo sapiens; assay: Selectivity for inhibition of human FXIa over Kallikrein in human plasma; format: cell-free
[13] = Selectivity for inhibition of human FXIa over bovine trypsin
[14] = Selectivity for inhibition of human FXIa over bovine alpha-chymotrypsin
[15] = target: Coagulation factor X (Homo sapiens) (UniProt P00742); assay: Inhibition of human FXa using methoxycarbonyl-D-cyclohexylglycyl-Gly-Arg-p-nitroanilide as substrate at >200 uM by chromogenic substrate hydrolysis assay
[16] = species on record: Bos taurus; assay: Inhibition of bovine trypsin using S-2222 as chromogenic substrate at >200 uM by chromogenic substrate hydrolysis assay
[17] = target: T1, Coagulation factor XI; assay: Binding affinity to active site dansylated human DEGR-FXIa assessed as hyperbolic interaction by measuring change in fluorescence intensity by fluorescence based analysis
Summary of the method: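 Titration of sulfated QAOs into 250 nM active-site dansylated hFXIa–DEGR in 50 mM Tris-HCl pH 7.4, 150 mM NaCl, 0.1% PEG8000, 37 °C. Emission monitored at 547 nm (excitation 345 nm). ΔFMAX, Hill coefficient n and KD obtained by nonlinear regression, using either the Hill equation or a standard hyperbolic equation. Error ±1 SE.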

[18] = target: T1, Coagulation factor XI; assay: Binding affinity to active site dansylated human DEGR-FXIa assessed as maximal change in fluorescence intensity by fluorescence based analysis
Summary of the method: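 Dansyl fluorescence titration: aliquots of sulfated QAO added to 250 nM hFXIa–DEGR in 50 mM Tris-HCl pH 7.4, 150 mM NaCl, 0.1% PEG8000 at 37 °C. Emission read at 547 nm with excitation at 345 nm. ΔFMAX, Hill coefficient and KD come from nonlinear regression fits, using the Hill equation or a standard hyperbolic equation. Error is ±1 SE.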

[19] = target: T1, Coagulation factor XI; assay: Binding affinity to active site dansylated human DEGR-FXIa assessed as change in fluorescence intensity by fluorescence based analysis
[20] = target: Coagulation factor X (Homo sapiens) (UniProt P00742); assay: Inhibition of human FXa using methoxycarbonyl-D-cyclohexylglycyl-Gly-Arg-p-nitroanilide as substrate at 500 uM by chromogenic substrate hydrolysis assay
[21] = species on record: Bos taurus; assay: Inhibition of bovine trypsin using S-2222 as chromogenic substrate at 500 uM by chromogenic substrate hydrolysis assay
[22] = species on record: Homo sapiens; assay: as §1, with “FXIa heparin-binding site of A3 domain harboring K252A,K253A,K255A mutant and heparin-binding site of catalytic domain harboring K529A,R530A,R532A,K535A,K539A mutant” for “FXIa”
Summary of the method: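 Recombinant hFXIa alanine mutants tested in 50 mM Tris-HCl pH 7.4, 150 mM NaCl, 0.1% PEG8000, 0.02% Tween80. Inhibitor and enzyme incubated 10 min at 37 °C, then S-2366 (345 μM final) added and residual activity read. IC50 and maximal inhibition efficacy (ΔY) obtained by nonlinear dose-response regression.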

T1 sequence (P03951 19-387 limits assumed): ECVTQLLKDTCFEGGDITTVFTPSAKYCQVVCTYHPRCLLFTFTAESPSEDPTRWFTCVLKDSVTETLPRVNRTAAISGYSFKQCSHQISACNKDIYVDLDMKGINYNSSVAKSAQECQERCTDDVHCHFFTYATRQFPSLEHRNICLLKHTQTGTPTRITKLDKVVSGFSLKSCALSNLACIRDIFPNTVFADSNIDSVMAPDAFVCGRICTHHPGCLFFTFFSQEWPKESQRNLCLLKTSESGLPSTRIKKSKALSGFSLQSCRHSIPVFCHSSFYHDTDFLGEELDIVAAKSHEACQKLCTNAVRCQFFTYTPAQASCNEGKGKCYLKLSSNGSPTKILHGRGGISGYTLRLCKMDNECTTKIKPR
T1 sequence (P03951 388-625 limits assumed): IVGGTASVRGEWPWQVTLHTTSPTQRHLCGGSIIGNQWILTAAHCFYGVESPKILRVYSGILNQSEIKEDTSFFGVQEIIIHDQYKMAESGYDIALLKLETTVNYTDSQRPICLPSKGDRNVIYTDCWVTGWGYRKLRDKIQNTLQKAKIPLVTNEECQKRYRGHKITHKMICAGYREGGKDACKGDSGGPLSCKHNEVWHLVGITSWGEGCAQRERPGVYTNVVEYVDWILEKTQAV
Sequence of Coagulation factor IX (Homo sapiens) (P00740 47-191 limits assumed): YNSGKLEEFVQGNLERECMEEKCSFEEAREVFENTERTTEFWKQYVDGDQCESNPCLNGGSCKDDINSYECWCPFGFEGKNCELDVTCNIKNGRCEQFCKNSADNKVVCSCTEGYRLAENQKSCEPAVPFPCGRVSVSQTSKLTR
Sequence of Coagulation factor IX (Homo sapiens) (P00740 227-461 limits assumed): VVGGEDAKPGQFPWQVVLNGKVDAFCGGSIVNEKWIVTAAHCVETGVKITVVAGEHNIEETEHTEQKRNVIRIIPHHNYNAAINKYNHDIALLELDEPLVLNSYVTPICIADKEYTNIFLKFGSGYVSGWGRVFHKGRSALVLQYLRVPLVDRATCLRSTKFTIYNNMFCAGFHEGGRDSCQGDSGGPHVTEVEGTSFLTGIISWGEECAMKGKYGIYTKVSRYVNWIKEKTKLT
Sequence of Plasma kallikrein (Homo sapiens) (P03952 20-390 limits assumed): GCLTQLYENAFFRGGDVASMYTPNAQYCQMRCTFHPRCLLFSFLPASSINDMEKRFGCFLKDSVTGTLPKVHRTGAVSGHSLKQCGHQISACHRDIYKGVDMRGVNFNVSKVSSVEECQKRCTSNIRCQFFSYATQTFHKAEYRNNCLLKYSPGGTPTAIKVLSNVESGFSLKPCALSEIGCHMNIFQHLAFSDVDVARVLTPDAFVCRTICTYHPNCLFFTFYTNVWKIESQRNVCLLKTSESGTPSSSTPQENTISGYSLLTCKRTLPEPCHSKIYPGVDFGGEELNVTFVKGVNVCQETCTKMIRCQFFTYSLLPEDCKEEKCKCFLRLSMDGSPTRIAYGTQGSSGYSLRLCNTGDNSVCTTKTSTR
Sequence of Plasma kallikrein (Homo sapiens) (P03952 391-638 limits assumed): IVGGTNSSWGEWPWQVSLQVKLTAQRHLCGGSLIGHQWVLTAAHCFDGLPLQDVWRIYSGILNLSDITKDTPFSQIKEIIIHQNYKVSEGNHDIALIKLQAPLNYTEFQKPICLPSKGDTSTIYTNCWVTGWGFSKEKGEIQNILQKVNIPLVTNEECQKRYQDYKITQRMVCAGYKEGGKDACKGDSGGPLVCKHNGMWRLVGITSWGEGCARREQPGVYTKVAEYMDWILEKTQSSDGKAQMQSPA
Sequence of Coagulation factor X (Homo sapiens) (P00742 41-179 limits assumed): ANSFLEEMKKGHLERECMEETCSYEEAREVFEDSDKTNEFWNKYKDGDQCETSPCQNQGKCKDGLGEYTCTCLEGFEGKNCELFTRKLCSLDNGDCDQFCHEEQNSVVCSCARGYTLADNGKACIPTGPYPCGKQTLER
Sequence of Coagulation factor X (Homo sapiens) (P00742 235-488 limits assumed): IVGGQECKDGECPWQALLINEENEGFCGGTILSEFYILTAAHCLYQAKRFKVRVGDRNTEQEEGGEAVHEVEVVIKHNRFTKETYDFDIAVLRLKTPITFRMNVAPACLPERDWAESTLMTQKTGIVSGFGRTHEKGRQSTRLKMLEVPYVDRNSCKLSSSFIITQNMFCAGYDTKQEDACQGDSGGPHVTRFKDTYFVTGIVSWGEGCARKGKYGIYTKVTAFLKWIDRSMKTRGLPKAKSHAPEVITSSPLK

IC50 [1]: 16.6 µM
inhibition [2]: 95%
inhibition [3]: inactive
inhibition [4]: inactive
inhibition [5]: inactive
inhibition [6]: inactive
inhibition [7]: inactive
Selectivity ratio [8]: > 63
Selectivity ratio [9]: > 63
Selectivity ratio [10]: > 63
Selectivity ratio [11]: > 25
Selectivity ratio [12]: > 63
Selectivity ratio [13]: > 25
Selectivity ratio [14]: > 63
inhibition [15]: Active
inhibition [16]: Active
Structure (SMILES): O=c1c2ccccc2nc(-c2ccc(OS(=O)(=O)O)cc2)n1CCCCCCCCCCn1c(-c2ccc(OS(=O)(=O)O)cc2)nc2ccccc2c1=O

IC50 [1]: 375 µM
Activity [17]: Active
Activity [18]: -34%
Kd [19]: 365 µM
Structure (SMILES): O=c1[nH]c(-c2ccc(OS(=O)(=O)O)cc2)nc2ccccc12

Structure (SMILES): O=c1c2ccccc2nc(-c2ccc(OS(=O)(=O)O)cc2)n1CCCCCCCCCn1c(-c2ccc(OS(=O)(=O)O)cc2)nc2ccccc2c1=O
inhibition [3]: inactive
inhibition [4]: inactive
inhibition [5]: inactive
inhibition [20]: inactive
inhibition [6]: inactive
inhibition [21]: inactive
inhibition [7]: inactive
inhibition [22]: 105%
